Screening data deposited in PubChem by several laboratories.
KLK5 inh: human KLK5 protease inhibitors, primary screen, biochemical, 1536-well; 210,000 tested, 0.59% active; recombinant hK5, fluorogenic AMC substrate cleavage; inhibition, % at 5 µM; AID 873, 2007;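 active = inhibition of 40% or more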;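 note: 0% = enzyme controls without compound and 100% = no-enzyme blanks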
Target sequence (Q9Y337 67-293 limits assumed): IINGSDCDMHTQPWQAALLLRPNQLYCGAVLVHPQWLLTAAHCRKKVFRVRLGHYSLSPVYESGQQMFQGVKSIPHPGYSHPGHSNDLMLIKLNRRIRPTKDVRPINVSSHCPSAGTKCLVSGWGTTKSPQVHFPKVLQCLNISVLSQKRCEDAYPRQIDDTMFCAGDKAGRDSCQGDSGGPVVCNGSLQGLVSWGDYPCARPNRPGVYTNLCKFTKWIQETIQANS
FXIIa inh 1536: human FXIIa protease inhibitors, primary screen, biochemical, 1536-well; Coagulation factor XII (Homo sapiens), P00748; purified FXIIa, Boc-QGR-AMC fluorogenic substrate, 2 h; inhibition, % at 5 µM; 220,000 tested, 0.3% active; AID 800, 2007; in the data active = inhibition above about 40%;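 note: 0% = enzyme with no compound and 100% = blank without enzyme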
EP2 antag: human EP2 receptor antagonists, primary screen, TR-FRET cAMP, C6 glioma cells; Prostaglandin E2 receptor EP2 subtype (Homo sapiens), P43116; C6 glioma cells expressing human EP2; cells stimulated with saturating PGE2; inhibition, % at 25 µM; 260,000 tested, 0.52% active;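 active = percent inhibition above 40 after rounding to a whole number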;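 note: rat C6 glioma host cells with rolipram phosphodiesterase inhibitor present; the protocol text gives 20 µM as final concentration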
Target sequence (P43116 whole entry, looked up): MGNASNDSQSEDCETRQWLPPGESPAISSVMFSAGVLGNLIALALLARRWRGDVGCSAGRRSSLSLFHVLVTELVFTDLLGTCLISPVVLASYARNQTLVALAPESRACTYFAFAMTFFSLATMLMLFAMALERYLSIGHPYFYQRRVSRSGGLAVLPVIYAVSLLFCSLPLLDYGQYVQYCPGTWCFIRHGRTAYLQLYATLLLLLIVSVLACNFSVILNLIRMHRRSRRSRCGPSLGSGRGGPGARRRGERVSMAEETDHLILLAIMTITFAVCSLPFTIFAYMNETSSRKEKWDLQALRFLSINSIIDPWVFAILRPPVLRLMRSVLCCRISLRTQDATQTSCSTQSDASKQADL
Thrombin inh: human alpha-thrombin inhibitors, primary screen, counter-screen for coagulation protease inhibitor project, biochemical, 1536-well, fluorogenic AMC substrate; Boc-VPR-AMC fluorogenic substrate cleavage; inhibition, % at 5 µM; 220,000 tested, 0.26% active; AID 1046, 2008;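 active = inhibition at or above 40%; inactive = inhibition below 40%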;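 note: 0% = enzyme with no compound and 100% = wells without enzyme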
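Material: human alpha-thrombin protein; Also added: Boc-VPR-AMC substrate, 15 µM final; Timing: enzyme reaction carried out at room temperature; Signal: fluorescence, ex 355 nm, em 460 nm; Measure: % inhibition of thrombin; Controls: enzyme without compound as high, wells lacking enzyme as low.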
FXIa inh 1536: human FXIa protease inhibitors, primary screen, biochemical, 1536-well; Coagulation factor XI (Homo sapiens), P03951; purified FXIa, Boc-Glu-Ala-Arg-AMC fluorogenic substrate; inhibition, % at 5 µM; 220,000 tested, 0.14% active; AID 798, 2007;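 active = inhibition of at least 40%; inactive = inhibition below 40%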;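 note: fluorescence of freed AMC excited at 355 nm; 0% = enzyme without compound and 100% = no enzyme blank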
EP2 modulator: EP2 receptor modulators, cAMP readout, primary screen, cell-based, HTRF cAMP, PGE2 stimulation; Prostaglandin E2 receptor EP2 subtype (Homo sapiens), P43116; EP2-expressing cells, cAMP HTRF FRET, PGE2 co-stimulation; induction, % at 25 µM; 260,000 tested, 0.83% active; AID 940, 2007;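 active = compounds whose cAMP rise, as percent of the full-agonist control response, exceeds 60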;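 note: rat C6 glioma line stably carrying human EP2 under a CMV promoter; the protocol text gives 20 µM as final concentration; 100% = response of wells given 1 µM PGE2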
EP2 cAMP induct: cAMP induction in EP2, EP4, beta2-AR and parental cells, confirmation, counter-screen for EP2 modulator project, cell-based, five parallel assays, C6 glioma, HEK293; calls only at 20 µM (by protocol); cAMP HTRF induction; plus low (about EC15) PGE2 agonist; 1,300 tested, 47% active; shares compounds with EP2 modulator;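 active = cAMP induction above 50% in the main assay while under 30% in all four parallel counter assays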;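 note: rat C6 glioma cells stably expressing human EP2 receptor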
* = called active by the depositor; i = inactive; . = no result given; + = active, no number. Rows were chosen to be rich in hits. Some 2.1% of all compounds tested hit in one or more screens of this group.

SMILES	KLK5 inh	FXIIa inh 1536	EP2 antag	Thrombin inh	FXIa inh 1536	EP2 modulator	EP2 cAMP induct
COc1ccc(OC)c(-c2cnc(OC(C)(C)C)nc2OC(C)(C)C)c1	-10.9	7.5	7.8	-5.2	4.2	69.8*	i
O=C(O)c1ccc(-c2ccco2)n1Cc1ccccc1	4.7	12.9	18.2	9.0	0.6	6.2	.
O=C(COC(=O)COc1ccccc1[N+](=O)[O-])NC1CCCC1	-22.1	-1.4	6.7	-5.2	-4.5	17.3	.
CCOc1ccc2[nH]c(=O)c(CN(Cc3ccco3)C(=S)Nc3ccc(C)cc3)cc2c1	.	.	6.9	.	.	-29.3	.
CC[C@@H](Cn1nnc2ccccc2c1=O)NC(=O)C1CCCCC1	.	.	5.3	.	.	-10.6	.
CCOC(=O)c1c(-c2ccc(C)o2)csc1NC(=O)CN1CCCCC1	4.3	8.8	4.3	-4.6	1.7	65.5*	i
CC1CCN(c2nc(-c3ccccc3O)nc3ccccc23)CC1	7.3	21.8	9.7	1.8	8.6	31.3	.
CC(Sc1nnc(-c2ccccc2)n1N)C(=O)O (stereo unspecified)	.	.	17.5	.	.	20.7	.
Cc1cc2c(s1)c1cn[nH]c(=O)c1n2Cc1ccc(F)cc1	.	.	.	.	.	-19.6	.
CCn1c2ccccc2c2cc(Nc3cc(C)nc4ncnn34)ccc21	-7.7	15.2	8.0	-2.3	4.2	82.7*	+
O=C(NCc1ccco1)C(c1cccs1)N(C(=O)Cc1cccs1)c1ccccc1 (stereo unspecified)	4.0	6.8	9.2	-3.9	-4.1	83.4*	i
CCOc1ccc(NC(=O)Nc2ccc3nsnc3c2)cc1	1.8	6.6	1.1	-11.4	5.8	-67.9	.
CCOc1cccc(NC(=O)C(Cc2cccc(OC)c2OC)c2nn[nH]n2)c1 (stereo unspecified)	.	.	5.8	.	.	-0.1	.
COc1ccc(NC(=O)CSc2nc3cc(C)c(C)cc3cc2C)c(OC)c1	.	.	14.5	.	.	60.1	.
Cc1ccc(C)n1-c1cc([N+](=O)[O-])ccc1-n1ccnc1	0.8	8.6	7.4	-0.1	2.9	9.1	.
O=C(CSc1nnc2n(Cc3ccccc3F)c3ccccc3n12)N1CCCCC1	.	.	9.3	.	.	-15.6	.
Cc1cc(NC(=O)Cn2nnc3sc4c(c3c2=O)CCCC4)no1	5.6	13.6	10.6	1.8	1.4	-5.8	.
CCCc1cc(C(=O)OC)c(NC(=O)CCCC(=O)O)s1	5.3	9.0	2.1	.	-0.4	0.8	.
CC1CCCN(C(c2cc3cc4c(cc3[nH]c2=O)OCCO4)c2nnnn2C2CCCC2)C1 (stereo unspecified)	.	.	5.1	.	.	-8.1	.
CCOC(=O)c1sc2nc3c(SCC(=O)O)cc(C(=O)c4cc(F)ccc4O)cn3c(=O)c2c1C	-10.8	10.4	5.5	-8.3	5.7	76.5*	+
CCCCn1c(=O)c2ccccc2c2ccccc2c1=O	-8.1	13.8	9.2	-4.3	2.0	82.4*	+
CCOC(=O)c1sc(NC(=O)CCSC)nc1C	2.2	18.3	2.9	3.2	7.4	18.3	.
CCOC(=O)c1c(Cn2c(C)nc3ccccc3c2=O)sc2c1CCCC2	.	.	9.1	.	.	39.0	.
O=C(CSc1nc2ccccc2c(=O)[nH]1)c1ccccc1	-7.0	15.5	6.4	4.7	9.5	4.8	.
O=C(Nc1cccc(Cl)c1N1CCCC1)c1ccc(Br)o1	6.4	2.4	6.3	-0.3	7.9	69.1*	+
SMILES	KLK5 inh	FXIIa inh 1536	EP2 antag	Thrombin inh	FXIa inh 1536	EP2 modulator	EP2 cAMP induct
COc1cccc2c1OC1(C)CC2NC(=O)N1Cc1ccccc1 (stereo unspecified)	-12.0	5.6	7.5	2.3	-1.9	10.6	.
CC1CCCC/C1=N\NC(=S)Nc1ccccc1 (stereo unspecified)	-11.0	5.9	15.2	-5.5	-2.4	-0.7	.
CC(=O)N1CCN(c2ncnc3c(-c4ccc(Cl)cc4)nsc23)CC1	.	.	10.8	.	.	-83.1	.
COc1cccc2[nH]c3c(N4CCCCC4)ncnc3c12	-6.4	3.0	3.9	-2.2	-7.0	94.4*	+
CCOc1cc2c(cc1CN(C)CCN1CCCCC1)OCO2	.	.	4.9	.	.	20.5	.
COC(=O)c1c(NC(=O)CSc2nnc(-c3ccco3)n2Cc2ccccc2)sc(C)c1C	-3.3	8.0	3.9	-6.6	-7.2	51.9	i
CCOC(=O)CN(C(=O)CSc1nnc(Cc2ccccc2)n1-c1ccc(C)cc1)c1ccccc1	-10.2	13.3	11.0	0.8	5.6	50.3	i
CCC1Oc2ccc(C)cc2N(Cc2cccc(C)c2)C1=O (stereo unspecified)	-3.5	-3.3	5.9	-5.5	-10.6	75.3*	+
Cc1cc(NC(=O)Cn2nnc3sc4c(c3c2=O)CCC(C(C)(C)C)C4)no1 (stereo unspecified)	5.9	3.9	7.1	-1.6	-1.0	50.8	i
Cn1cccc1/C=C1\CC(C(C)(C)C)C/C(=C\c2cccn2C)C1=O (stereo unspecified)	-18.9	12.0	3.5	0.1	15.2	70.7*	+
CC(C)NC(=S)N/N=C1\CCCCC1C1CCCCC1 (stereo unspecified)	-224.1	7.7	-0.3	1.4	-16.4	80.5*	+
O=C(Nc1ccc(Cl)cc1)Nc1nc(-c2sccc2Br)cs1	4.5	-6.2	.	-3.6	-6.0	-3.5	.
Cc1ccc2nc(SCC(=O)N3CCCC3)c(C)cc2c1	.	.	11.1	.	.	-15.5	.
Cc1ccc(-c2nn(-c3ccccc3)cc2CN(Cc2ccccc2)C(=O)c2ccco2)o1	-0.5	3.9	8.6	-1.7	-5.6	79.6*	+
O=C(Nc1ccccc1Oc1ccccc1)c1ccc(Br)o1	-23.9	14.9	19.8	0.0	7.6	63.8*	+
NC(N)=N/N=C/c1ccc(OCc2ccccc2)cc1	-1.8	9.8	13.1	-1.3	-0.5	-10.1	.
Cc1ccccc1OCc1nc2ccccc2c(=O)n1/N=C/c1ccco1	-7.5	1.3	16.9	-0.7	-8.9	66.8*	i
COc1cccc(-c2nc(Oc3cc(C)cc(C)c3)c3ccccc3n2)c1O	-8.6	11.4	1.4	-4.3	5.6	26.8	.
CCc1cccc(CC)c1N(COC)C(=O)Cn1nnc2ccccc21	-9.5	13.8	12.8	5.4	4.1	14.1	.
COc1ccccc1OCC1CCCN(S(=O)(=O)c2cccnc2)C1 (stereo unspecified)	.	.	2.5	.	.	-28.0	.
c1ccc(Cn2nc(-c3ccccc3)nc2-c2ccccc2)cc1	-16.5	4.4	4.9	-10.2	10.5	44.7	.
COc1ccc(Oc2c(C)nc(SCC(=O)c3ccc(Cl)cc3)[nH]c2=O)cc1	4.1	11.9	7.1	1.8	2.9	8.3	.
